High-throughput results: PubChem, several laboratories
Shown are actives, neighbours in structure and some others; about 2.3% of the full set was active somewhere.
CHT PAM = allosteric activators of human choline transporter CHT | Q9GZV3 | CHT-expressing cells, membrane potential dye, choline EC20; active compounds read high; LV-AA mutant CHT in HEK293 cells | B-score at 10 µM | 0.49% of 310,000 active;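 active = initial fluorescence not abnormally high and integrated response B-score, plate-corrected, over 3 SD above library mean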
Target sequence (Q9GZV3 whole entry, looked up): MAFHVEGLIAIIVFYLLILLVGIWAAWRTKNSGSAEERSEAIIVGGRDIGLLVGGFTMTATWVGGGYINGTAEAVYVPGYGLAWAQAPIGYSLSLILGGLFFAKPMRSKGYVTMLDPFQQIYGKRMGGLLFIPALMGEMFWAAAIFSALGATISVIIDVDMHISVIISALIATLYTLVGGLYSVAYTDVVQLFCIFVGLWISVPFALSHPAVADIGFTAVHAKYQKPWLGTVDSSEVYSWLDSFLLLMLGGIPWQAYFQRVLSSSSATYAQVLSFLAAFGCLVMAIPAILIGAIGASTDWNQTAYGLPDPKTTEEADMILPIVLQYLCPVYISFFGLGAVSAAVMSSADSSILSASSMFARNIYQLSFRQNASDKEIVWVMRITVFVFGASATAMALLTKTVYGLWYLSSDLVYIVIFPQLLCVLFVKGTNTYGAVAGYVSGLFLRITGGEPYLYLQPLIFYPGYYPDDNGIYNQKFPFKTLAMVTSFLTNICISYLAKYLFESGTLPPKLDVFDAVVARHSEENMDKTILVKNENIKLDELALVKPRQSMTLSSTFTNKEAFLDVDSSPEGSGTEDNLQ
GalR3 antagonist = antagonists of human GalR3 | HEK293 GalR3-CNG cAMP membrane potential fluorescence; galR3 body fused to GalR1 C-terminus | AID 651719 | inhibition, % at 3 µM | O60755 | 0.44% of 360,000 active;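 active = inhibition above the screen-wide average plus 3 SD, cut at about 13% in these data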;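 also: forskolin and galanin both at EC90 stimulate the cells; cAMP rise reported by CNG channel membrane potential dye signal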
NR2E3 ag-1 = activates human photoreceptor nuclear receptor NR2E3; Q9Y5X4; GST-NR2E3/biotin-RetCOR TR-FRET, 1536-well; inhibition of corepressor binding, % at 4.78 µM; AID 2300; 0.12% of 320,000 active;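 active = percent inhibition above the cutoff of mean plus 3 SD of all tested compounds, set per screening campaign, cut at about 20% in these data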
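Material: NR2E3–RetCOR corepressor complex / Amount: 1.35 nM GST-NR2E3 / Medium: Tris pH 7.5 / Compound: single nominal compound dose of 4.8 µM / Incubation: 5 h at 4 °C / Technique: TR-FRET, Eu(K)-anti-GST donor, streptavidin-D2 acceptor, ex 340, em 617/671 nm / Read-out basis: percent loss of FRET ratio relative to control wells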
NR2E3 ag-2 = human photoreceptor-specific nuclear receptor agonism. Q9Y5X4. CHO-S Gal4-NCOR/VP16-NR2E3 two-hybrid, luciferase. inhibition of corepressor binding, % at 3.98 µM. 0.35% of 360,000 active;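 active = inhibition above the mean of all tested compounds plus 3 SD, cut at about 70% in these data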;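 also: higher means lower luciferase signal from less NR2E3 corepressor binding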
CHT block = inhibits the human high affinity choline transporter | Q9GZV3 | CHT-expressing cells, membrane potential dye, choline response; active compounds read low | B-score at 10 µM | 0.86% of 310,000 active;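 active = B-score over 3 SD under the library average, and starting fluorescence ratio not unusually high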;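 also: choline stimulus applied at its EC90 after an EC20 pre-addition; B-score computed on integrated fluorescence ratio after choline addition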
NR2F2 inh = NR2F2 (human) inhibition, primary screen. inhibition, % at 8.6 µM. AID 686940. P24468. HEK293T NGFI-A luciferase reporter, luminescence. 0.7% of 370,000 active;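 active = inhibition above a per-plate cutoff, mean inhibition of test wells between control levels plus 3 SD, cut at about 38% in these data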;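 also: cells cotransfected with COUP-TFII expression vector driving the NGFI-A reporter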
CHT activ conf = human CHT activation, confirmatory screen; shares compounds with CHT PAM; activation, % at 10 µM; CHT-expressing cells, membrane potential dye fluorescence (FDSS); % of choline EC20–EC90 response window; HEK293 expressing CHT LV-AA mutant; choline added at its EC20; 91% of 2,500 active;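 active = primary screen active, with duplicate mean activation above negative control mean plus 3 SD, cut at about 11% in these data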
HEK293 MP dye = CHT activator counter-screen hit in parental HEK293 cells | 62% of 2,500 active | ratio readout change at 10 µM, hits read low | membrane potential dye fluorescence (FDSS); measured after EC20 choline addition | shares compounds with CHT PAM | AID 623908;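 active = duplicate-averaged ratio beyond 3 SD from buffer wells, up or down, though filed actives are nearly all decreases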
Of the large screens only hits and unclear results are named; the others gave an inactive call (follow-up assays come after a bar, where shown).

COc1ccc([N+](=O)[O-])cc1N(CC(O)CN(CC(C)C)CC(C)C)S(=O)(=O)c1ccccc1 (stereo not given)	CHT PAM 13 | CHT activ conf 42 | HEK293 MP dye inactive
Cn1cc(-c2cccc3[nH]cc(-c4ccccc4)c23)c2ccccc21	none (no result: CHT PAM, GalR3 antagonist, NR2E3 ag-1, NR2E3 ag-2, CHT block)
NS(=O)(=O)c1ccc(NC(=O)CSc2nc3ccccc3c(=O)n2-c2ccc(Br)cc2)cc1	none (no result: CHT PAM, GalR3 antagonist, NR2E3 ag-1, NR2E3 ag-2, CHT block)
O=C(N/C(=C/c1cccs1)c1nc2ccccc2[nH]1)c1ccccc1	none
CCOc1ncccc1C(=O)N1CCN(c2cc(Cl)ccc2C)CC1	CHT PAM 14 | CHT activ conf 45 | HEK293 MP dye inactive
c1ccc(CN2CCN(CCN3CCn4c3nc3ccccc34)CC2)cc1	none | CHT activ conf 27.0 | HEK293 MP dye inactive
O=C(Nc1ccc(NC(=O)c2ccccc2Cl)c(Cl)c1)c1ccccn1	none (no result: CHT PAM, GalR3 antagonist, NR2E3 ag-1, NR2E3 ag-2, CHT block)
COc1ccc(NC(=O)N2CCC(c3nc4ccc(Cl)cc4[nH]3)CC2)cc1OC	none (no result: CHT PAM, GalR3 antagonist, NR2E3 ag-1, NR2E3 ag-2, CHT block)
O=C(CNC1=NCCC1)c1ccc(Cl)cc1	none | CHT activ conf 29.7 | HEK293 MP dye -25.5
O=C(COC(=O)c1cc[n+]([O-])cc1)Nc1cc([N+](=O)[O-])ccc1Cl	none | CHT activ conf 40 | HEK293 MP dye -50
Cc1ccccc1/C=C/C1=NCCN1	CHT PAM 7.2 (no result: GalR3 antagonist) | CHT activ conf 40 | HEK293 MP dye -38
Cc1cc(N2CCOCC2)nc(N2CCOCC2)n1	none | CHT activ conf 76 | HEK293 MP dye -40
C=CCN(C)C(C#CCCCC)c1ccccc1 (stereo not given)	none (no result: CHT PAM, GalR3 antagonist, NR2E3 ag-1, NR2E3 ag-2, CHT block)
Cc1nn(C2CCS(=O)(=O)C2)c(Cl)c1/C=C/C(=O)OCC(=O)c1c[nH]c2ccccc12 (stereo not given)	none
Cc1nc2ccccn2c1C(=O)N/N=C/c1cc(C)n(-c2ccc(Br)cc2)c1C	none | CHT activ conf 17.9 | HEK293 MP dye inactive
COc1c(N2CCN[C@H](C)C2)c(F)cc2c(=O)c(C(=O)O)cn(C3CC3)c12	CHT PAM 6.3 (no result: GalR3 antagonist, NR2E3 ag-2, NR2F2 inh) | CHT activ conf 31 | HEK293 MP dye -40
CN1CCc2c(C#N)c(N3CCCCC3)nc(N3CCOCC3)c2C1	CHT PAM 7 (no result: GalR3 antagonist, NR2E3 ag-2, NR2F2 inh) | CHT activ conf 43 | HEK293 MP dye -53
COC(=O)c1cn(-c2ccc3c(c2)[C@]2(CC(=O)N(C)C2c2ccccc2)C(=O)N3CC(C)C)nn1 (stereo not given in full)	none (no result: CHT PAM, GalR3 antagonist, NR2E3 ag-1, NR2E3 ag-2, CHT block)
COc1cccc(N2CCN(CC(=O)NCc3ccccc3C)CC2)c1	none (no result: CHT PAM, GalR3 antagonist, NR2E3 ag-1, NR2E3 ag-2, CHT block)
CCCCCCCCCCCCCCCC[N+](C)(C)CCl	none (no result: CHT PAM, NR2E3 ag-1, CHT block)
O=C(Nc1ccc(S(=O)(=O)NCC2CCCO2)cc1)c1ccccc1 (stereo not given)	none
CC(C)(C)N(Cc1cn(Cc2ccccc2)nn1)S(=O)(=O)c1ccc(N2CCCCC2)cc1Br	none (no result: CHT PAM, GalR3 antagonist, NR2E3 ag-1, NR2E3 ag-2, CHT block)
CN(Cc1ccccc1F)C(=O)Cn1c(-c2cncs2)nc2ccccc21	none (no result: CHT PAM, GalR3 antagonist, NR2E3 ag-1, NR2E3 ag-2, CHT block)
Cc1ccc(-c2nc3sc(C(N)=O)c(N)c3c3c2CCCC3)cc1	none
COc1ccc(OC)c(C2C(C(=O)c3ccc(C)o3)=C(O)C(=O)N2c2cc(C)on2)c1 (stereo not given)	none
CCCN(CC(=O)Nc1ccccc1Br)CC(=O)Nc1ccc(F)c(F)c1F	none | CHT activ conf 17.6 | HEK293 MP dye inactive
C[C@@H]1/C=C/CC(=O)N[C@H](c2cccc(Br)c2)[C@H](C)/C=C/CC(=O)N[C@@H]1c1cccc(Br)c1	none (no result: CHT PAM, GalR3 antagonist, NR2E3 ag-1, NR2E3 ag-2, CHT block)
O=C(O)CC/C(=N\Nc1ccc(S(=O)(=O)N2CCCC2)cc1[N+](=O)[O-])c1cccs1	none (no result: CHT PAM, NR2E3 ag-1, CHT block)
Cc1cc(NC(=O)CSc2ccc3nnc(-c4ccccc4)n3n2)no1	CHT PAM 7.1 | CHT activ conf 48 | HEK293 MP dye -32
Cc1cc(N2CCN(C)CC2)nc2ccc(NC(=S)NC3CC3)cc12	none
C[C@H]1[C@H](N)CC[C@@]23CCCN2C(=O)CCC[C@@H]13	none (no result: CHT PAM, GalR3 antagonist, NR2E3 ag-1, NR2E3 ag-2, CHT block)
CCn1cc(C(=O)NCCCN(C)C)c(=O)c2cc(F)c(N3CCN(C)CC3)cc21	none | CHT activ conf 29.7 | HEK293 MP dye inactive
